The values below come from ChEMBL document CHEMBL1130202, “Biologically active heteroarotinoids exhibiting anticancer activity and decreased toxicity” (J Med Chem, 1997).

The subject of this experiment is CC-B. In words: Relative transcriptional activation activity relative to t-RA. The experiment is classed as functional, Homo sapiens. The essentials:
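CC-B reporter cells (CC-1 cervical line carrying a CAT gene under a RARE with a tk promoter) were seeded at 4×10^5 cells/well in MEM with nonessential amino acids, pyruvate and 10% FBS, the serum lots having negligible t-RA by HPLC. Triplicate cultures were screened at 10^-6 M with 0.1% DMSO final. After 48 h, CAT activity ([3H]acetyl-CoA) per mg protein was taken as treated/control and expressed relative to t-RA. Average of three experiments.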
With `CCOC(=O)c1ccc(OC(=O)c2ccc3c(c2)C(C)(C)CCN3C)cc1`, the Relative activity is 54.

For the molecule `COC(=O)c1ccc(C(=O)Oc2c(C)cc3c(c2C)C(C)(C)CC(=O)O3)cc1`, the Relative activity is on record as 29.

As for `CCOC(=O)c1ccc(OC(=O)c2ccc3c(c2)C(C)(C)CCO3)cc1`, the Relative activity came out at 40.

Molecule `CCOC(=O)c1ccc(/C=C(\C)c2ccc3c(c2)CC[C@@H](CC)[S+]3[O-])cc1` (stereo partly specified) returned a Relative activity of 35.8.

In turn, `C/C(=C\c1ccc(C(=O)O)cc1)c1ccc2c(c1)C(C)(C)CO2` had a Relative activity of 46.

In turn, `CCOC(=O)c1ccc(/C=C(\C)c2ccc3c(c2)C(C)(C)CCO3)cc1` gave a Relative activity of 35.7.

Turning to `CC1(C)CCOc2ccc(C(=O)Oc3ccc(/C=N\N=C(/N)S)cc3)cc21`, the Relative activity came out at 33.

Molecule `CC(/C=C/C=C(\C)c1ccc2c(c1)C(C)(C)CS2)=C\C(=O)O` registered a Relative activity of 50.

As for `CCOC(=O)c1ccc(/C=C(\C)c2ccc3c(c2)C(C)(C)CCS3)cc1`, the Relative activity was found to be 51.

`C/C(=C\c1ccc(C(=O)O)cc1)c1ccc2c(c1)C(C)(C)CS2` came in with a Relative activity of 56.

Take `CCCCCCCCC1CCc2cc(/C(C)=C/c3ccc(C(=O)OCC)cc3)ccc2S1` (stereo unspecified): the Relative activity came out at 43.
